# Experimental data from PMC8197731 (The journal of pain, 2021).
# “Also recorded” adds a separate entry of the source.
# Key:
# [1] = tested on: WT and PAR3^−/− mice; experiment: Mechanical paw withdrawal threshold; type: in vivo, mouse
# [2] = tested on: WT and PAR3^−/− mice; experiment: Facial grimacing; type: in vivo, mouse; settings: for facial grimacing, WT and PAR3^−/− / facial grimacing, PAR3^−/− and WT: male
# [3] = tested on: WT and PAR3^−/− mice; type: in vivo, mouse
# [4] = tested on: WT and PAR3^−/− mice; type: in vivo, mouse; remark: listed apart in the source
# Outline: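 Eight-week-old male mice were primed by intraplantar injection and allowed to recover completely (14 d), then given 100 ng PGE2 into the same hind paw. Facial expressions were video-recorded with mice placed individually in 9×5×5 cm cubicles, using an adapted mouse grimace scale protocol. Scores were averaged per time point for each cohort, with 4 mice per genotype.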
# [5] = tested on: HEK293 cells not induced to express PAR3; experiment: RTCA; type: cell-based; settings: varying concentrations of C660; Cell Index
# Outline: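 Uninduced HEK293 Flp-In T-Rex cells were plated on poly-L-lysine E-plates in DMEM/F12 with 5% FBS, run alongside tetracycline-induced cells. Compound was added in quadruplicate at varying final concentrations once impedance stabilized (~6 h). Cell Index, calculated as (Zi−Z0)/15 Ω, was recorded every minute for 4 h, and peak changes after addition were taken.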
# [6] = tested on: lamina IIo neurons in lumbar segments of mouse spinal cord
# [7] = tested on: WT and PAR3^−/− mice; experiment: Thermal sensitivity; type: in vivo, mouse; settings: C660, Hargreaves
# [8] = tested on: rat astrocytes; settings: ref [60]; cited from earlier work
# [9] = tested on: human smooth muscle cells; settings: ref [6]; cited from earlier work
# [10] = tested on: human A-498 carcinoma cells; settings: ref [35]; cited from earlier work
# [11] = tested on: mouse lung fibroblasts; settings: ref [35]; cited from earlier work
# [12] = Solubility of the synthesized ligands; type: physicochemical; settings: aqueous buffers (as printed for C751)
# [13] = target: T1, human PAR3 (Homo sapiens, UniProt O00254); settings: COS-7 cells transfected with human PAR3; ref [30]; cited from earlier work
# T1 sequence (O00254 22-374): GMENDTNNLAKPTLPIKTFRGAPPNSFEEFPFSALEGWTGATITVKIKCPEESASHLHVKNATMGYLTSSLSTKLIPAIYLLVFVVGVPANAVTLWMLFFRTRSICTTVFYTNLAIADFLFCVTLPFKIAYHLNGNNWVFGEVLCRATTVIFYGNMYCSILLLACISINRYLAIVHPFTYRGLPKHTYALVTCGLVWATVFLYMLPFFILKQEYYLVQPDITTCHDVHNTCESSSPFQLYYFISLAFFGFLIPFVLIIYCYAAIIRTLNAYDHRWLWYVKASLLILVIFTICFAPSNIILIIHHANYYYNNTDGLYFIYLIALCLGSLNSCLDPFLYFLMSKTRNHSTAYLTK
# [14] = tested on: Murine PAR3; settings: COS-7 cells transfected with murine PAR3; ref [47]; cited from earlier work
# [15] = target: T1, human PAR3; experiment: RTCA; type: cell-based
# Outline: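 HEK293 Flp-In T-Rex cells stably carrying human PAR3 were induced with tetracycline (0.3 or 1 μg/mL, 48 h), then plated on poly-L-lysine E-plates in DMEM/F12 with 5% FBS. At Cell Index stabilization (~6 h), compound was added in quadruplicate at varying final concentrations. CI was read every minute for 4 h. Peak CI changes were normalized to percent of the plate's peak response, and EC50 was fitted across multiple plates.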
# [16] = primed with IL-6 0.1 ng, i.pl, PGE2 100 ng after 14 d, n = 4/group
# [17] = C660 30 pmol intraplantar, WT male mice, n = 4/group
# [18] = TFFLLR-NH2 100 μg, i.pl, male, n = 4/group
# [19] = thrombin 10 units, i.pl, male, n = 4/group
# [20] = thrombin 10 units, i.pl, male, n = 4/group, listed as thrombin
# [21] = 2AT 30 pmol, hind paw, n = 4/group
# [22] = primed with 2AT 30 pmol, i.pl, PGE2 100 ng after 14 d, n = 4/group
molecule,measurement,setting,value
AYPGKF-NH2 [reference compound],"paw withdrawal threshold, WT and PAR3^−/−","[1]; AYPGKF-NH2 100 μg, hind paw, male, n = 4/group",did not significantly change withdrawal thresholds and grimacing in WT while a transient effect was seen in PAR3^−/− mice; also recorded: did not change significantly in both WT and PAR3^−/− mice groups
same,"facial grimacing, PAR3^−/−, 1 hr","[2]; AYPGKF-NH2 100 μg, i.pl, PAR3^−/−, 1 hr post-injection, n = 4/group",transiently increased
same,"facial grimacing, WT and PAR3^−/−","[2]; AYPGKF-NH2 100 μg, i.pl, n = 4/group",did not significantly change withdrawal thresholds and grimacing in WT while a transient effect was seen in PAR3^−/− mice
carrageenan,"acute response, WT vs PAR3^−/−","[1]; carrageenan, male mice (Supplementary Fig. S5A–B)",male WT and PAR3^−/− mice responded similarly to the inflammagen acutely
same,"acute response and hyperalgesic priming, female","[3]; carrageenan, 8-week old female mice (Supplementary Fig. S6A–D)",loss of hyperalgesic priming occurred in both male and female mice
same,"hyperalgesic priming, PAR3^−/− vs WT, male","[3]; primed with carrageenan, male mice (Supplementary Fig. S5C–D)",hyperalgesic priming was again reduced in the PAR3^−/− mice; also recorded: loss of hyperalgesic priming
IL-6: inflammatory cytokine interleukin 6,"hyperalgesic priming (paw withdrawal), PAR3^−/− vs WT",[3]; [16],not significantly affected by PGE2 treatment in comparison to WT mice; also recorded: hyperalgesic priming was diminished as measured by mechanical hypersensitivity and grimacing in PAR3^−/− mice; also recorded: loss of hyperalgesic priming
same,"hyperalgesic priming (facial grimacing), PAR3^−/− vs WT",[4]; [16],not significantly affected by PGE2 treatment in comparison to WT mice; also recorded: hyperalgesic priming was diminished as measured by mechanical hypersensitivity and grimacing in PAR3^−/− mice
TFRGAPPNSFEEF-pego3-Hdc [Compound C660],"RTCA response, cells not induced to express PAR3",[5],did not show a response; also recorded: absent when PAR3 is not expressed
same,mEPSC amplitude,[6],no change in amplitude
same,mEPSC frequency,[6],increased the frequency of mEPSCs
same,"paw withdrawal threshold, PAR3^−/−","[1]; C660 30 pmol intraplantar, PAR3^−/− male mice, n = 4/group",induces mechanical hypersensitivity and facial grimacing in WT but not PAR3^−/− mice; also recorded: significantly reduced paw withdrawal thresholds in the WT but not PAR3^−/− group; also recorded: little acute effect; also recorded: absent in PAR3 deficient mice
same,"duration of mechanical hypersensitivity, WT",[1]; [17],up to 24 hrs
same,"paw withdrawal threshold, WT",[1]; [17],induced mechanical hypersensitivity; also recorded: significantly reduced paw withdrawal thresholds; also recorded: prolonged mechanical hypersensitivity
same,"facial grimacing overall effect size, WT vs PAR3^−/−","[2]; C660 30 pmol intraplantar, 24 hr period, n = 4/group",did not differ significantly between groups
same,"facial grimacing, PAR3^−/−","[2]; C660 30 pmol intraplantar, PAR3^−/− mice",facial grimacing in WT but not PAR3^−/− mice; also recorded: little acute effect
same,"facial grimacing, WT",[2]; [17],"transient increase in facial grimacing was observed with the WT cohort at the 1 hr time point; also recorded: noted in WT mice, although changes were transient"
same,"hyperalgesic priming (paw withdrawal), PAR3^−/−","[3]; primed with C660 30 pmol, PGE2 100 ng i.pl after 14 days, PAR3^−/−, n = 4/group",partially attenuated in PAR3^−/− cohort; also recorded: greatly reduced
same,"hyperalgesic priming (paw withdrawal), WT","[3]; primed with C660 30 pmol, PGE2 100 ng i.pl after 14 days, WT, n = 4/group",caused hyperalgesic priming in WT mice
same,"affective (grimace) response to PGE2 after priming, WT vs PAR3^−/−","[4]; primed with C660 30 pmol, PGE2 100 ng i.pl after 14 days",robust affective response in WT but not PAR3^−/− mice
same,heat sensitivity,[7],did not note any changes in heat sensitivity in either strain of mice
TFRGAP,Ca2+ response in rat astrocytes,[8],elicited a Ca^2+ response in rat astrocytes
same,Ca2+ response in human smooth muscle cells,[9],elicited a Ca^2+ response in rat astrocytes [60] and human smooth muscle cells
same,"ERK activation, A-498 cells",[10],induced extracellular regulated kinase (ERK) activation via PAR1 rather than PAR3
same,"ERK activation, mouse lung fibroblasts",[11],induced extracellular regulated kinase (ERK) activation via PAR1 rather than PAR3
"NC1=N[C@H](O)[C@H]2[C@H]3O[C@]4(O)O[C@@H]([C@@H](O)[C@@]2(N1)[C@@H]4O)[C@]3(O)CO [Tetrodotoxin (TTX), Tetrodotoxin, reference compound]",effect of TTX on C660-induced increase of synaptic event frequency,[6],did not influence the effect of C660 on the increased frequency of synaptic events
TFFLLR-NH2 [reference compound],"mechanical hypersensitivity, PAR3^−/− vs WT",[1]; [18],"significantly more robust and prolonged in PAR3^−/− mice; also recorded: more marked in the latter group. Cumulatively, the genotypic differences throughout 48 hours post-injection were significant"
same,"mechanical withdrawal threshold, WT and PAR3^−/−",[1]; [18],induced mechanical hypersensitivity in both WT and PAR3^−/−; also recorded: significantly reduced mechanical withdrawal thresholds in WT and PAR3^−/− mice
same,"duration of facial grimacing, PAR3^−/−","[2]; TFFLLR-NH2 100 μg, i.pl, PAR3^−/−",up to 5 hours
same,"facial grimacing, PAR3^−/− and WT","[2]; TFFLLR-NH2 100 μg, i.pl, n = 4/group",induced prolonged facial grimacing in PAR3^−/− but not WT mice
TFRGAPPNSFEEF-pego3-KLIPAIYLLVFVVGV-amide [Compound C751],solubility,[12],low solubility
Thrombin,"mechanical hypersensitivity, PAR3^−/− vs WT",[1]; [19],"significantly greater in PAR3^−/− mice at 1, 3, and 5 hours post-injection"
same,"mechanical hypersensitivity, WT and PAR3^−/−",[1]; [19],induced lasting mechanical hypersensitivity in both WT and PAR3^−/− mice
same,"mechanical hypersensitivity, PAR3^−/− vs WT",[1]; [20],significantly more robust and prolonged in PAR3^−/− mice
same,"mechanical hypersensitivity, WT and PAR3^−/−",[1]; [20],induced mechanical hypersensitivity in both WT and PAR3^−/−
same,"duration of facial grimacing, PAR3^−/−","[2]; thrombin 10 units, i.pl, PAR3^−/−",up to 5 hours
same,"facial grimacing, PAR3^−/− and WT","[2]; thrombin 10 units, i.pl, n = 4/group",significantly increased facial grimacing in PAR3^−/− but not WT mice
same,"phosphoinositide signaling, human PAR3",[13],able to trigger robust phosphoinositide signaling
same,"signaling, murine PAR3",[14],unable to signal on its own in response to thrombin
"2-aminothiazo-4-yl-LIGRL-NH2 [Compound 2AT, reference compound]","mechanical hypersensitivity, WT and PAR3^−/−","[1]; 2AT 30 pmol, hind paw, male, n = 4/group",significantly increased (A) mechanical hypersensitivity; also recorded: did not show any differences in acute responses in PAR3^−/− mice
same,"duration of mechanical hypersensitivity, WT and PAR3^−/−",[1]; [21],up to 5 hours
same,"facial grimacing, WT and PAR3^−/−",[2]; [21],significantly increased (A) mechanical hypersensitivity (B) and facial grimacing
same,"duration of facial grimacing, WT and PAR3^−/−",[2]; [21],up to 5 hours
same,"duration of mechanical hyperalgesia after PGE2 (priming), WT","[3]; primed with 2AT 30 pmol, i.pl, PGE2 100 ng after 14 d, WT",up to 24 hours
same,"mechanical hyperalgesia after PGE2 (priming), WT and PAR3^−/−",[3]; [22],profound deficit in priming in the PAR3^−/− mice; also recorded: robust in the WT group only; also recorded: loss of hyperalgesic priming
same,"priming effect size (von Frey), WT vs PAR3^−/−","[3]; primed with 2AT 30 pmol, i.pl, PGE2 100 ng after 14 d, unpaired t-test",significant genotype difference between WT and PAR3^−/− groups
same,"facial grimacing after PGE2 (priming), WT and PAR3^−/−",[4]; [22],increased in both groups
TFRGAPPNSFEEF-pego3-KRRPAIYLLVFVVGV-amide [Compound C752],activity in RTCA,[15],not active
same,solubility,[12],improved
